This note sets out measurements from ChEMBL document CHEMBL1146498, “Excisanin H, a novel cytotoxic 14,20-epoxy-ent-kaurene diterpenoid, and three new ent-kaurene diterpenoids from Rabdosia excisa” (J Nat Prod, 2004).

≈ marks a conversion by molar mass, not a printed value.

The experiment has as its system P388. The experiment is described as follows: Cytotoxicity against mouse P388 cells. Format: functional, cell-based. The method in brief:
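In vitro assay on P388 murine leukemia cells; cytotoxic activity expressed as IC50, reported in μg/mL.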
On to `C=C1C(=O)[C@@]23[C@@H](CC[C@@H]1[C@H]2O)[C@@]12C(=O)O[C@@H]3C[C@@H]1C(C)(C)CC[C@@H]2O`, for which the IC50 was 0.77 µg/mL (≈ 2.22 µM).

`C=C1C(=O)[C@@]23[C@H](O)C[C@@H]4[C@@](C)(COC(C)=O)CC[C@H](O)[C@@]4(C)[C@@H]2CC[C@@H]1[C@H]3O` gave an IC50 of 0.72 µg/mL (≈ 1.83 µM).

`C=C1C(=O)[C@@]23[C@H](O)C[C@@H]4[C@@](C)(CO)CC[C@H](O)[C@@]4(C)[C@@H]2CC[C@@H]1[C@H]3O`: the IC50 came to 0.92 µg/mL (≈ 2.63 µM).

The molecule `C=C1C(=O)[C@@]23[C@H](O)C[C@@H]4C(C)(C)CC[C@H](O)[C@@]4(C)[C@@H]2C[C@H](O)[C@@H]1[C@H]3O` [EXCISANIN A] returned a concentration for half-maximal inhibition (IC50) of 1.11 µg/mL (≈ 3.17 µM).

The molecule `C=C1C(=O)[C@@]23[C@H](O)C[C@@H]4C(C)(C)CC[C@H](O)[C@@]4(C)[C@@H]2C[C@H](OC(C)=O)[C@@H]1[C@H]3O` [EXCISANIN B] had an IC50 of 0.63 µg/mL (≈ 1.61 µM).

`C=C1C(=O)[C@]23[C@H](O)C[C@@H]4C(C)(C)CC[C@H](O)[C@]45CO[C@]2(O)[C@H]1CC[C@@H]53` [EXCISANIN H] came in with an IC50 of 0.96 µg/mL (≈ 2.76 µM).

`C=C1C(=O)[C@@]23[C@H](O)C[C@@H]4C(C)(C)CCC[C@@]4(CO)[C@@H]2C[C@H](O)[C@@H]1[C@H]3O` [EXCISANIN I]: the IC50 stood at 0.87 µg/mL (≈ 2.48 µM).

Take `C=C1C(=O)[C@@]23[C@H](O)C[C@@H]4[C@@](C)(CO)CCC[C@@]4(CO)[C@@H]2CC[C@@H]1[C@H]3O` [EXCISANIN J]: it took 0.92 µg/mL (≈ 2.63 µM) to reach half-maximal inhibition (IC50).

Turning to `C=C1C(=O)[C@@]23[C@H](O)C[C@@H]4C(C)(C)CC[C@H](O)[C@@]4(COC(C)=O)[C@@H]2CC[C@@H]1[C@H]3O` [HENRYIN], half-maximal inhibition (IC50) required 0.58 µg/mL (≈ 1.48 µM).

`C=C1C(=O)[C@@]23[C@H](O)C[C@@H]4C(C)(C)CC[C@H](O)[C@@]4(CO)[C@@H]2CC[C@@H]1[C@H]3O` [KAMEBAKAURIN]: the IC50 amounted to 0.82 µg/mL (≈ 2.34 µM).

`C=C1C(=O)[C@@]23[C@H](O)C[C@@H]4C(C)(C)CC[C@H](O)[C@@]4(C)[C@@H]2CC[C@@H]1[C@H]3O` [KAMEBANIN] displayed an IC50 of 0.69 µg/mL (≈ 2.06 µM).

On to `C=C1C(=O)[C@]23[C@H](O)[C@H]1CC[C@H]2[C@@]12CO[C@@]3(O)C[C@@H]1C(C)(C)CC[C@@H]2O` [MEGATHYRIN A], for which the IC50 came to 0.77 µg/mL (≈ 2.21 µM).

Molecule `C=C1C(=O)[C@@]23[C@H](O)C[C@@H]4[C@@](C)(CO)CCC[C@@]4(C)[C@@H]2C[C@H](O)[C@@H]1[C@H]3O` [RABDOKUNMIN C] returned an IC50 of 1.06 µg/mL (≈ 3.02 µM).

As for `C=C1C(=O)[C@@]23[C@H](O)C[C@@H]4C(C)(C)CC[C@H](O)[C@@]4(CO)[C@@H]2C[C@H](O)[C@@H]1[C@H]3O` [RABDOSERRIN B], the midpoint of inhibition, the IC50, lay at 1.01 µg/mL (≈ 2.76 µM).

What is called IC50 is the midpoint of a concentration-inhibition curve.
